Laboratory results from ChEMBL document CHEMBL4513216, “Probing the Open Global Health Chemical Diversity Library for Multistage-Active Starting Points for Next-Generation Antimalarials” (ACS Infect Dis, 2020).

Test: Toxicity liver stage against HepG2, at 10uM
Assay type: cell-based
Design: test concentration 10 uM, cell line HepG2-A16-CD81EGFP
Conditions: human, HepG2-A16-CD81EGFP cells; read-out: INHIBITION
Procedure, shortened: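 Uninfected HepG2-A16-CD81EGFP cells, 3 × 10^3 per well, 1536-well, plated on prespotted compound at 10 μM final, parasite-free screening media added to match infected plates; puromycin 10 μM positive, DMSO 0.5% negative; run in parallel with 48 h PbLuc assay at 37 °C, 5% CO2; viability by CellTiter-Glo luminescence, normalized to controls.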

Compound | cytotoxicity at 10 µM [%]
CC1=C[C@@H](CN2CCC(O)CC2)[C@H](C(C)C)C[C@H]1Cc1nnc(C)o1 | 0.788
CC(=O)N1CC[C@H](c2nc3cc(C)ccc3o2)C1 | -4.13
COc1ccccc1-n1c(C)cc(CNC(=O)NC(C)C)c1C | 3.49
Cn1c(C(F)(F)F)nn(CCNC(=O)CCc2ccccc2)c1=O | 10.7
CCCC(=O)N1CCC2(CC1)COC2 | 1.58
CN1CC(c2ccccc2)C2(CCN(C(=O)c3cccn3C)CC2)C1=O (centres undefined) | 3.83
COCCN1CCC2(CCCN(c3ncc(F)cn3)C2)C1 (centres undefined) | 4.71
Cc1nc(C)n(CC2CN(S(C)(=O)=O)Cc3nccn3C2)n1 (centres undefined) | -140
Cc1noc([C@@]23CCO[C@@H]2CCN(C(=O)c2cc(C)[nH]c2C)C3)n1 | 10.4
CCS(=O)(=O)N1CCOC2(CCCN(c3cccc(C#N)c3)C2)C1 (centres undefined) | 0.341
CN(C)c1ncc2c(n1)C1(CCN(Cc3cccnc3)C1)COC2 (centres undefined) | 9.05
COCC1CN(Cc2cccc(C#N)c2)Cc2nccn2C1 (centres undefined) | -141
COc1cccc2c1ccn2CCC(=O)N1CCC(C(=O)O)CC1 | 7.08
CCOC1COC2(CCN(Cc3ccc4c(c3)OCO4)CC2)C1 (centres undefined) | 6.94
CN(C)CCN1CCCC12CCN(C(=O)c1cnccn1)CC2 | 4.99
Cc1nc(NCCN2CCCC2=O)cc(C2CN(C(C)C)CCO2)n1 (centres undefined) | 3.88
CCc1cccc2cc(CNCCOC)c(=O)[nH]c12 | 1.47
O=C(c1cccnc1)N1Cc2ccccc2OCC1Cn1ccnc1 (centres undefined) | 1.68
Cc1nccn1[C@@H]1CC[C@@H](NC(=O)CCCn2cncn2)[C@H]1O | 6.17
CC(=O)N1CCN([C@@H]2CC[C@@H](NC(=O)c3ccc(C)nc3)[C@H]2O)CC1 | -3.08
CC(=O)N1CCC2(CC1)CC(C(C)C)=NO2 | 8.74
CCc1nnc(S(=O)(=O)Cc2cc(Cl)c3c(c2)OCO3)n1C | -46.3

Compound | cytotoxicity at 10 µM [%]
Cc1cccc(NCc2nc(C)ccc2O)c1 | -3.59
CCC(C)(C)NC(=O)c1scnc1Cl | -0.47
CCc1ccc(C(NC(=O)CN(C)S(C)(=O)=O)C(C)(C)C)o1 (centres undefined) | -1.76
Cc1cnn(CCNCC(=O)N2CCN(c3ncccn3)CC2)c1 | -0.0264
CNC(=O)NC(=O)C(NCc1ccccc1)c1ccccc1 (centres undefined) | -52.9
Cc1cc(NC(=O)CNc2cccc(OC(F)F)c2C)n(C)n1 | 9.47
CCOc1cc(Cl)ccc1CNC(=O)N(C)CC(C)(C)O | -0.538
O=C1CCN(C(=O)C2(c3ccc(F)cc3)CCCC2)CCN1 | -8.27
CCOCC(=O)NC1(c2nc(C)cs2)CCCC1 | -12.7
Cc1cccc(NC(=O)[C@@H]2CCCN2Cc2ccc(C#N)cc2F)n1 | -5.64
CN1CCC(N(Cc2ccccc2F)C(=O)NCc2ccncc2)CC1 | -2.14
CCC(CC)c1cc(CNC(=O)N2CCN(CC)CC2)on1 | -3.26
COc1ccccc1N1CCN(Cc2nc(C)c(C)o2)CC1 | 13.4
CC(C)C(=O)Nc1ccc(Sc2nncn2C)c(Cl)c1 | -1.18
NC(=O)CN1CCC(NC(=O)N2CCCC2c2ccncc2)CC1 (centres undefined) | 10.5
N#CCCN(Cc1ccco1)C(=O)Cc1ccc(-n2cnnn2)cc1 | 3.23
CN(Cc1nnc(-c2ccco2)o1)Cc1nc2c(s1)CCCC2 | 1.13
CSCC(C)(O)CNc1ncccc1I (centres undefined) | -2.36
CN(C)C(CNCc1nc(-c2ccsc2)no1)c1ccco1 (centres undefined) | 10.2
CC(CNCC1(S(C)(=O)=O)CCOCC1)c1ccc(F)cc1 (centres undefined) | -5.06
Cc1ccsc1CNC(=O)c1ccc(N2CCNC2=O)cc1 | 1.79
COc1ccc(C(=O)Nc2cnn(CC(=O)NC3CCCC3)c2)c(O)c1 | -14.8

Compound | cytotoxicity at 10 µM [%]
CC(C)c1nnc2n1CC(CNCc1ccncc1)CC2 (centres undefined) | -17.5
COc1ncccc1CN1Cc2nccn2CC(Cn2cccn2)C1 (centres undefined) | -106
CCS(=O)(=O)N1CC[C@@H]2[C@H]1CCC(=O)N2CCOC | -104
CN(C)Cc1nc2c(o1)CN(C(=O)c1ccncc1F)C2 | -114
O=C(O)c1cc2c(nc1-c1ccncc1)CCN(Cc1ccoc1)CC2 | -70.9
COCC(=O)N1CCCC2(CCN(c3cncnc3)C2=O)C1 (centres undefined) | -72.5
c1cnc(NCC2Cn3nnc(-c4ccoc4)c3CO2)nc1 (centres undefined) | -76.1
O=C(c1ccco1)N1CCn2cc(CN3CCCC3)nc2C1 | -78.9
NC(=O)N1CCC2(CC1)CN(c1ncccn1)CCO2 | -75.1
CCNC(=O)c1c2c(N3CCN(C)CC3)ncnc2n2ccccc12 | -74.8
O=C(c1ccnnc1)N1CC[C@H]2C[C@H](c3ccncn3)O[C@@H]2C1 | -71.8
O=C(NCC1CC1)[C@H]1C[C@@H]2CCN(Cc3nccs3)C[C@@H]2O1 | -1.7
N[C@H]1CN(C(=O)Cc2ccc(CO)cc2)C[C@@H]1C1CC1 | -5.68
Cc1nc(CN2CCCCC2CCc2cccs2)co1 (centres undefined) | -2.36
CCOc1c(CNC2CSCCSC2)cccc1OC | 10.8
COCCCN1C(=O)CC[C@H]2CN(c3cc(C(N)=O)ccn3)CC[C@H]21 | 4.12
Cc1nn(C)c2ncnc(N3CCCC(OCc4cccnc4)C3)c12 (centres undefined) | 12.8
COCCN1CC2(CCCN(C(=O)CCCc3cccs3)C2)CCC1=O (centres undefined) | -8.5
CCCN1CCC=C(C2c3nc[nH]c3CCN2C(=O)c2ccco2)C1 (centres undefined) | 1.33
COCCN1CCC2(CCC1=O)CN(c1ccnc(SC)n1)CCN2C (centres undefined) | 2.41
COc1ccc(N2CCN(CC[C@H](O)c3ccccc3)CC2=O)cc1 | 2.41
CCCn1cc(-c2cc(-c3cnc(OC)nc3)c(C#N)c(N)n2)c(C)n1 | 2.89

Compound | cytotoxicity at 10 µM [%]
OC1(CNCc2noc(Cc3ccccc3)n2)CNCCOC1 (centres undefined) | 9.34
O=C(NCc1sc2ccccc2c1Cl)c1cc2n(n1)CCNC2 | 7.94
CC(=O)NCCNCC1(O)CCCN(CCC2CCCCC2)C1=O (centres undefined) | 6.27
CCc1nc(C)c(C2CC(=O)Nc3c2c(-c2ccccn2)nn3C)[nH]1 (centres undefined) | -6.37
CSc1ccc(CCN2CCN([C@H]3CCCC[C@@H]3O)CC2)cc1 | -3.38
CN(C)C(=O)NCC(=O)N(C)Cc1cc(-c2ccccc2)no1 | 1.14
OCC1COCCN(c2ncccc2C(F)(F)F)C1 (centres undefined) | -9.34
CS(=O)(=O)NCCNc1ncnc2cccc(F)c12 | 3.17
CN(C)CCNC(=O)c1cc2n(n1)CCN(C(=O)c1ccc[nH]1)C2 | 2.58
O=S1(=O)COCCN1Cc1ccc(Cl)c(F)c1 | -11.6
COc1cccn(CC(=O)N(C)CCOc2cc(C)cc(C)c2)c1=O | -10.6
CSc1ncccc1C(=O)N1CCC(c2nc3c(C)cccc3[nH]2)CC1 | -20
CC(=O)N1CCc2c(nc(-c3ccncc3)nc2N(C)CC(O)CO)C1 (centres undefined) | -13.1
COc1c(C2CCCN2C(=O)c2scnc2C)c(C)nn1C (centres undefined) | -1.49
Cc1ccc(OCC(=O)N2CCCC(n3nc(C)nc3C)C2)cc1 (centres undefined) | -10.1
CCn1cnnc1CNC(=O)N1CCN(c2ccccc2Cl)CC1 | -0.502
c1cc(CN2CCOC(Cn3cccn3)C2)c2c(c1)OCCO2 (centres undefined) | -2.66
CCc1ccc(CNC(=O)NCc2nnc3n2CCC3)s1 | 2.12
COc1ccc(CN(C)C(=O)NCc2c(C)cc(C)[nH]c2=O)cc1 | -1.13
CCN(CC)c1ccc(C(=O)N(C)Cc2c(C)noc2C)cn1 | -5.38
CNC(=O)c1cccc(NC(=O)Cn2nc(-c3cccs3)oc2=O)c1 | -8.28
O=C(NCCNc1ncccn1)c1ccc(-c2ccco2)[nH]c1=O | -3.29

Compound | cytotoxicity at 10 µM [%]
CCN(C(=O)c1ccc(-n2ncc(C#N)c2N)cc1)C1CCCC1 | -13
Cc1nn(C)c(N(C)C)c1CNC(C)COc1cccc(F)c1 (centres undefined) | -4.96
COc1ccccc1CN1CCCCC1c1n[nH]cc1-c1cc(C)no1 (centres undefined) | 13.6
Cc1ncsc1CN1C[C@H](C(=O)N2CCCO2)[C@@H]2CCO[C@@H]2C1 | -11.6
COc1ccc(CNC(C)Cn2cccn2)c(OC)c1OC (centres undefined) | -8.17
CN(C)C(=O)CO[C@H]1CN(Cc2ccc(F)cc2)[C@@H]2CCCO[C@H]12 | -22.3
O=C(c1cscn1)N1CCC2(CN(Cc3ccncc3)C2)C1 | 6.82
COCCNC(=O)[C@H]1CN(Cc2csc(C)n2)C[C@H]2OCC[C@@H]12 | 9.9
c1cnc(NCc2nnn3c2CN(Cc2cccs2)CCC3)nc1 | 10.1
COCCN1C[C@@H]2CN(Cc3ccc(C)s3)CCC[C@]2(C(=O)O)C1 | -96.8
CN(C)C(=O)[C@H]1C[C@H]2OCC[C@H]2N(Cc2ccc3ccccc3n2)C1 | -55.9
O=C([C@H]1CN(Cc2ccc(F)cc2)C[C@H]2OCC[C@@H]12)N1CCCO1 | 7.77
c1ccc(OCc2nnc3n2CCN(Cc2ccco2)C3)nc1 | 5.5
c1ccc(CN2CCc3ncnc(-c4cccnc4)c3CC2)nc1 | -75.7
Cc1cccc(C(=O)N2CCC3(CCN(c4cnn(C)c4)C3=O)C2)n1 (centres undefined) | 5.05
Cc1ccc(N2CCO[C@H]3CN(Cc4nccs4)C[C@H]32)nn1 | -94.7
Cc1nc(CO[C@H]2CN(C(=O)c3cnoc3C)[C@@H]3COC[C@H]23)cs1 | -107
CCS(=O)(=O)NC[C@]12COC[C@H]1CN(Cc1cccnc1)C2 | 5.22
CCc1cc(NC2CCC(O)CC2)n2nc(C)c(C)c2n1 (centres undefined) | -6.86
CCCn1nccc1NC(=O)CN1CCCC1c1cccn1C (centres undefined) | -5.76
Cc1ccc(CN2C[C@@H]3CC[C@H]2CN(Cc2[nH]cnc2C)C3)o1 | -6.81
